Laboratory results taken from ChEMBL document CHEMBL1275592, “AmpN-AmpG operon is essential for expression of L1 and L2 beta-lactamases in Stenotrophomonas maltophilia” (2010).
Converted amounts (≈) assume the structure as drawn.

Experiments:
[1] = test system: Stenotrophomonas maltophilia; experiment: Antimicrobial activity against ampN deficient Stenotrophomonas maltophilia KJ harboring ampG with xylE-Gmomega cassette insertion by agar dilution method; type: functional
Outline: (§1)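 MICs were determined in triplicate by standard 2-fold serial agar dilution, following CLSI guidelines.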

[2] = molecular target: T1, Catechol 2,3-dioxygenase (Stenotrophomonas maltophilia) (UniProt A7LB47); experiment: Induction of catechol 2,3-dioxygenase activity in Stenotrophomonas maltophilia KJ harboring pRKF4 plasmid at 20 ug/ml
T1 sequence (whole entry): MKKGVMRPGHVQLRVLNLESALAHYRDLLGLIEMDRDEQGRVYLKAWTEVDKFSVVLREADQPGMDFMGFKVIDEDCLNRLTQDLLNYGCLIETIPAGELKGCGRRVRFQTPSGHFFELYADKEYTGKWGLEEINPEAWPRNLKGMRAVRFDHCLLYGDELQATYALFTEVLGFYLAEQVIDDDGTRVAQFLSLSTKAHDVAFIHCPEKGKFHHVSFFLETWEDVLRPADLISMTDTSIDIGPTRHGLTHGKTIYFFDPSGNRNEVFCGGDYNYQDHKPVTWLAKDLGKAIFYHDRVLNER
Outline: (§2)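 C23O (xylE product) activity assayed in intact cells, with cefuroxime 20 μg/ml as inducer. Rate calculated with extinction coefficient 44,000 M−1 cm−1. One unit (Uc) converts 1 nmol substrate/min. Specific activity given as Uc/OD450. Plasmids were introduced into S. maltophilia by conjugation and confirmed by colony PCR.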

[3] = test system: Stenotrophomonas maltophilia; experiment: Induction of beta-lactamase activity in Stenotrophomonas maltophilia KJ harboring pRK415 plasmid at 20 ug/ml
Outline: (§3)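 Cells were induced with cefuroxime at 20 μg/ml. β-Lactamase activity was measured as nitrocefin hydrolysis at 486 nm, using ε 20,500 M−1 cm−1. Specific activity is nmol nitrocefin hydrolysed/min/mg protein. Protein was measured by dye-binding assay against a BSA standard. Basal and induced activities are both reported.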

[4] = test system: Stenotrophomonas maltophilia; experiment: Induction of beta-lactamase activity in Stenotrophomonas maltophilia KJ harboring pRK-NG plasmid at 20 ug/ml; outline: as §3
[5] = test system: Stenotrophomonas maltophilia; experiment: Induction of beta-lactamase activity in Stenotrophomonas maltophilia KJN1 harboring ampN with xylE-Gmomega cassette insertion at 20 ug/ml; outline: as §3
[6] = test system: Stenotrophomonas maltophilia; experiment: Induction of beta lactamase activity in Stenotrophomonas maltophilia KJN2 harboring pRK-G and ampN with xylE-Gmomega cassette insertion at 20 ug/ml; outline: as §3
[7] = molecular target: T1, Catechol 2,3-dioxygenase (Stenotrophomonas maltophilia); experiment: Induction of catechol 2,3-dioxygenase activity in Stenotrophomonas maltophilia KJ harboring pRKF6 plasmid at 20 ug/ml; outline: as §2
[8] = test system: Stenotrophomonas maltophilia; experiment: Induction of beta-lactamase activity in ampN deficient Stenotrophomonas maltophilia KJ at 20 ug/ml; outline: as §3
[9] = molecular target: T1, Catechol 2,3-dioxygenase (Stenotrophomonas maltophilia); experiment: Induction of catechol 2,3-dioxygenase activity in ampN deficient Stenotrophomonas maltophilia KJ harboring pRK-G and ampG gene with xylE-Gmomega cassette insertion at 20 ug/ml; outline: as §2
[10] = molecular target: T1, Catechol 2,3-dioxygenase (Stenotrophomonas maltophilia); experiment: Induction of catechol 2,3-dioxygenase activity in ampN deficient Stenotrophomonas maltophilia KJ harboring pRK-N and ampG gene with xylE-Gmomega cassette insertion at 20 ug/ml; outline: as §2
[11] = test system: Stenotrophomonas maltophilia; experiment: Antimicrobial activity against Stenotrophomonas maltophilia KJ by agar dilution method; type: functional; outline: as §1
[12] = test system: Stenotrophomonas maltophilia; experiment: Antimicrobial activity against Stenotrophomonas maltophilia KJN2 harboring pRK-EcG plasmid and ampN with xylE-Gmomega cassette insertion by agar dilution method; type: functional; outline: as §1
[13] = test system: Stenotrophomonas maltophilia; experiment: Antimicrobial activity against ampN deficient Stenotrophomonas maltophilia KJ by agar dilution method; type: functional; outline: as §1
[14] = test system: Stenotrophomonas maltophilia; experiment: Antimicrobial activity against Stenotrophomonas maltophilia KJN2 harboring pRK-G plasmid and ampN with xylE-Gmomega cassette insertion by agar dilution method; type: functional; outline: as §1
[15] = test system: Stenotrophomonas maltophilia; experiment: Induction of beta lactamase activity in Stenotrophomonas maltophilia KJN2 harboring pRK415 and ampN with xylE-Gmomega cassette insertion at 20 ug/ml; outline: as §3
[16] = test system: Stenotrophomonas maltophilia; experiment: Induction of beta-lactamase activity in ampN deficient Stenotrophomonas maltophilia KJ harboring ampG gene with xylE-Gmomega cassette insertion at 20 ug/ml; outline: as §3
[17] = test system: Stenotrophomonas maltophilia; experiment: Antimicrobial activity against Stenotrophomonas maltophilia KJN1 harboring ampN with xylE-Gmomega cassette insertion by agar dilution method; type: functional; outline: as §1
[18] = test system: Stenotrophomonas maltophilia; experiment: Induction of beta lactamase activity in Stenotrophomonas maltophilia KJN2 harboring pRK-NG and ampN with xylE-Gmomega cassette insertion at 20 ug/ml; outline: as §3
[19] = molecular target: T1, Catechol 2,3-dioxygenase (Stenotrophomonas maltophilia); experiment: Induction of catechol 2,3-dioxygenase activity in Stenotrophomonas maltophilia KJG harboring ampG with xylE-Gmomega cassette insertion at 20 ug/ml; outline: as §2
[20] = molecular target: T1, Catechol 2,3-dioxygenase (Stenotrophomonas maltophilia); experiment: Induction of catechol 2,3-dioxygenase activity in Stenotrophomonas maltophilia KJ harboring pRKF5 plasmid at 20 ug/ml; outline: as §2
[21] = molecular target: T1, Catechol 2,3-dioxygenase (Stenotrophomonas maltophilia); experiment: Induction of catechol 2,3-dioxygenase activity in Stenotrophomonas maltophilia KJN1 harboring ampN with xylE-Gmomega cassette insertion at 20 ug/ml; outline: as §2
[22] = molecular target: T1, Catechol 2,3-dioxygenase (Stenotrophomonas maltophilia); experiment: Induction of catechol 2,3-dioxygenase activity in ampN deficient Stenotrophomonas maltophilia KJ harboring pRK-NG and ampG gene with xylE-Gmomega cassette insertion at 20 ug/ml; outline: as §2
[23] = test system: Stenotrophomonas maltophilia; experiment: Antimicrobial activity against Stenotrophomonas maltophilia KJN2 harboring pRK-NG plasmid and ampN with xylE-Gmomega cassette insertion by agar dilution method; type: functional; outline: as §1
[24] = test system: Stenotrophomonas maltophilia; experiment: Antimicrobial activity against Stenotrophomonas maltophilia KJN2 harboring pRK415 plasmid and ampN with xylE-Gmomega cassette insertion by agar dilution method; type: functional; outline: as §1
[25] = test system: Stenotrophomonas maltophilia; experiment: Induction of beta-lactamase activity in Stenotrophomonas maltophilia KJG harboring ampG with xylE-Gmomega cassette insertion at 20 ug/ml; outline: as §3
[26] = molecular target: T1, Catechol 2,3-dioxygenase (Stenotrophomonas maltophilia); experiment: Induction of catechol 2,3-dioxygenase activity in Stenotrophomonas maltophilia KJN2 harboring ampN with xylE-Gmomega cassette insertion at 20 ug/ml; outline: as §2
[27] = test system: Stenotrophomonas maltophilia; experiment: Induction of beta-lactamase activity in Stenotrophomonas maltophilia KJ at 20 ug/ml
Outline: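 Cefuroxime 20 μg/ml added as inducer. β-lactamase activity read by nitrocefin hydrolysis at 486 nm (ε 20,500 M−1 cm−1). Specific activity given as nmol nitrocefin hydrolyzed/min/mg protein. Protein measured by Bio-Rad assay against a BSA standard. L1 versus L2 split by the modified nitrocefin-EDTA method.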

[28] = test system: Stenotrophomonas maltophilia; experiment: Induction of beta lactamase activity in Stenotrophomonas maltophilia KJN2 harboring pRK-EcG and ampN with xylE-Gmomega cassette insertion at 20 ug/ml; outline: as §3
[29] = molecular target: T1, Catechol 2,3-dioxygenase (Stenotrophomonas maltophilia); experiment: Induction of catechol 2,3-dioxygenase activity in Stenotrophomonas maltophilia KJ harboring pRK415 plasmid at 20 ug/ml; outline: as §2
[30] = molecular target: T1, Catechol 2,3-dioxygenase (Stenotrophomonas maltophilia); experiment: Induction of catechol 2,3-dioxygenase activity in ampN deficient Stenotrophomonas maltophilia KJ harboring ampG gene with xylE-Gmomega cassette insertion at 20 ug/ml; outline: as §2
[31] = molecular target: T1, Catechol 2,3-dioxygenase (Stenotrophomonas maltophilia); experiment: Induction of catechol 2,3-dioxygenase activity in Stenotrophomonas maltophilia KJ harboring pRKF2 plasmid at 20 ug/ml; outline: as §2
[32] = test system: Stenotrophomonas maltophilia; experiment: Antimicrobial activity against Stenotrophomonas maltophilia KJG harboring ampG with xylE-Gmomega cassette insertion by agar dilution method; type: functional; outline: as §1
[33] = molecular target: T1, Catechol 2,3-dioxygenase (Stenotrophomonas maltophilia); experiment: Induction of catechol 2,3-dioxygenase activity in Stenotrophomonas maltophilia KJ harboring pRKF3 plasmid at 20 ug/ml; outline: as §2
[34] = test system: Stenotrophomonas maltophilia; experiment: Induction of beta-lactamase activity in Stenotrophomonas maltophilia KJN2 harboring ampN with xylE-Gmomega cassette insertion at 20 ug/ml; outline: as §3
[35] = molecular target: T1, Catechol 2,3-dioxygenase (Stenotrophomonas maltophilia); experiment: Induction of catechol 2,3-dioxygenase activity in Stenotrophomonas maltophilia KJ harboring pRKF1 plasmid at 20 ug/ml; outline: as §2
[36] = test system: Stenotrophomonas maltophilia; experiment: Antimicrobial activity against Stenotrophomonas maltophilia KJN2 harboring ampN with xylE-Gmomega cassette insertion by agar dilution method; type: functional; outline: as §1
[37] = molecular target: T1, Catechol 2,3-dioxygenase (Stenotrophomonas maltophilia); experiment: Induction of catechol 2,3-dioxygenase activity in ampN deficient Stenotrophomonas maltophilia KJ harboring pRK415 and ampG gene with xylE-Gmomega cassette insertion at 20 ug/ml; outline: as §2
[38] = test system: Stenotrophomonas maltophilia; experiment: Antimicrobial activity against Stenotrophomonas maltophilia KJ harboring pRK415 plasmid by agar dilution method; type: functional; outline: as §1
[39] = test system: Stenotrophomonas maltophilia; experiment: Antimicrobial activity against Stenotrophomonas maltophilia KJ harboring pRK-NG plasmid by agar dilution method; type: functional; outline: as §1

CO/N=C(\C(=O)N[C@@H]1C(=O)N2C(C(=O)O)=C(COC(N)=O)CS[C@H]12)c1ccco1 [CEFUROXIME]
MIC [1]: 32 mg/L (≈ 75.4 µM)
Activity (nmol/min/OD450) [2]: 45
Activity [3]: 1740 U/mg
Activity [4]: 1620 U/mg
Activity [5]: 5 U/mg
Activity [6]: 12 U/mg
Activity (nmol/min/OD450) [7]: 8
Activity [8]: 6 U/mg
Activity (nmol/min/OD450) [9]: 4
Activity (nmol/min/OD450) [10]: 5
MIC [11]: > 1020 mg/L
MIC [12]: > 1020 mg/L
MIC [13]: 32 mg/L (≈ 75.4 µM)
MIC [14]: 64 mg/L (≈ 151 µM)
Activity [15]: 18 U/mg
Activity [16]: 3 U/mg
MIC [17]: 32 mg/L (≈ 75.4 µM)
Activity [18]: 1450 U/mg
Activity (nmol/min/OD450) [19]: 41
Activity (nmol/min/OD450) [20]: 6
Activity (nmol/min/OD450) [21]: 4
Activity (nmol/min/OD450) [22]: 5
MIC [23]: > 1020 mg/L
MIC [24]: 32 mg/L (≈ 75.4 µM)
Activity [25]: 6 U/mg
Activity (nmol/min/OD450) [26]: 39
Activity [27]: 1520 U/mg
Activity [28]: 882 U/mg
Activity (nmol/min/OD450) [29]: 0
Activity (nmol/min/OD450) [30]: 4
Activity (nmol/min/OD450) [31]: 50
MIC [32]: 32 mg/L (≈ 75.4 µM)
Activity (nmol/min/OD450) [33]: 6
Activity [34]: 5 U/mg
Activity (nmol/min/OD450) [35]: 6
MIC [36]: 32 mg/L (≈ 75.4 µM)
Activity (nmol/min/OD450) [37]: 5

CO[C@@]1(NC(=O)Cc2cccs2)C(=O)N2C(C(=O)O)=C(COC(N)=O)CS[C@@H]21 [CEFOXITIN]
MIC [1]: 32 mg/L (≈ 74.9 µM)
MIC [38]: 1020 mg/L (≈ 2400 µM)
MIC [39]: 1020 mg/L (≈ 2400 µM)
MIC [11]: 1020 mg/L (≈ 2400 µM)
MIC [12]: 1020 mg/L (≈ 2400 µM)
MIC [13]: 32 mg/L (≈ 74.9 µM)
MIC [14]: 64 mg/L (≈ 150 µM)
MIC [17]: 32 mg/L (≈ 74.9 µM)
MIC [23]: 1020 mg/L (≈ 2400 µM)
MIC [24]: 32 mg/L (≈ 74.9 µM)
MIC [32]: 32 mg/L (≈ 74.9 µM)
MIC [36]: 32 mg/L (≈ 74.9 µM)
